# A selection: hits, their analogues and other compounds. The true share with any hit is near 1.9%.
# UHRF1 MBD2 ctr: UHRF1 methylated DNA binding inhibitors, primary screen, counter-screen for MBD2 inhibitor project, biochemical, TR-FRET, human UHRF1, single concentration; E3 ubiquitin-protein ligase UHRF1 (Homo sapiens), Q96T88; UHRF1 binding to methylated oligo; inhibition, % at 4.4 µM; 370,000 tested, 0.75% active; in the data active means inhibition above about 21%;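 further: UHRF1 SRA domain binding a hemimethylated CpG hairpin DNA probe; 0% = median of test compound wells and 100% = reference inhibitor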
# TDP2 absorb: human TDP2 enzyme inhibitors, primary screen, biochemical, epi absorbance, recombinant enzyme; inhibition, % at 12.8 µM; 370,000 tested, 0.34% active; T5PNP hydrolysis, p-nitrophenol absorbance 415 nm;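 active means inhibition above the mean of all tested compounds plus 3 SD, set per campaign, cut at about 25% in these data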;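 further: 0% = DMSO with enzyme and 100% = buffer with substrate but no TDP2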
#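 Test system: Human TDP2 enzyme | Reagent: 5 mM T5PNP | Compound dosing: 12.8 µM single point, 1% DMSO | Incubation: Enzyme reaction with compound for 2 h at 37 °C | Technique: p-Nitrophenol epi absorbance | Read-out: % inhibition relative to enzyme-containing and enzyme-free wells | Benchmarks: High control without enzyme, low control DMSO plus TDP2 | Replicates: Singlicate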
# MBD2 inh: inhibitors of MBD2 binding to methylated DNA, primary screen, biochemical, TR-FRET, DNA-binding domain, human; MBD2 binding to methylated oligonucleotide; inhibition, % at 4.4 µM; 370,000 tested, 0.31% active; in the data active means inhibition above about 13%
# Target sequence (Q9UBB5 whole entry, looked up, the tested form may be a part): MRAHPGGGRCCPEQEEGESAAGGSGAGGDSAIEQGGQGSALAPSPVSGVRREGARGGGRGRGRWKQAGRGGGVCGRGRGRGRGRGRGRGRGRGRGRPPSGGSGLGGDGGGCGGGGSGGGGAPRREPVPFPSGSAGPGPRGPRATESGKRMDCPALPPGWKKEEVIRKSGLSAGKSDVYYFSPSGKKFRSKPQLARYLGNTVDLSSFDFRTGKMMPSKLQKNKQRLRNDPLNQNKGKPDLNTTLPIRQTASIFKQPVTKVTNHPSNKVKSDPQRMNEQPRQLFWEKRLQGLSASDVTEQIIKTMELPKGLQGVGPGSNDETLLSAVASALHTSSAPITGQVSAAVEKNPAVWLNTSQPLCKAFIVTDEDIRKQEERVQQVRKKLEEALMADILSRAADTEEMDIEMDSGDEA
# DDE Tn7 FP inh: inhibitors of Tn7 peptide binding to fibrin DD(E), primary screen, biochemical, fluorescence polarization, human fibrin, Tn7 probe; Fibrinogen beta chain (Homo sapiens), P02675; FP displacement of FITC-Tn7 peptide from fibrin DD(E); 0% = median of compound wells per plate; inhibition, % at 8.3 µM; 370,000 tested, 0.13% active; AID 720508, 2013;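 active means inhibition above the mean of compounds falling within the control limits plus 3 SD of them, cut at about 14% in these data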;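 further: 0% = plate median of compound wells and 100% = 10 µM Aha-Tn7 peptide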
#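 assay system = human clot-derived fibrin DD(E) complex | quantity = Fibrin-DD(E) at 2 µM final | timing = 10 min preincubation, 3 h with tracer, room temperature | signal = fluorescence polarization | measure = percent inhibition | benchmarks = high control wells with 10 µM unlabelled Aha-Tn7 peptide (full inhibition) | replicates = singlicate testing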
# DDE Tn6 FP inh: inhibitors of Tn6 peptide binding to fibrin DD(E), primary screen, biochemical, fluorescence polarization, human fibrin, Tn6 probe. Fibrin DD(E) TRITC-Tn6 fluorescence polarization displacement. AID 720509, 2013. Fibrinogen beta chain (Homo sapiens), P02675. inhibition, % at 8.3 µM. 370,000 tested, 0.21% active;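 active means inhibition above a per-campaign cutoff: mean of compounds within control limits plus 3 SD, cut at about 15% in these data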;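 further: 0% = median of all compound wells on the plate and 100% = blocking peptide control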
# LEDGF integ inh: blockers of LEDGF/p75-dependent integrase strand transfer – biochemical, TR-FRET, high throughput, primary screen; AID 743269, 2014; TR-FRET IN-LEDGF/p75 DNA integration, Eu/Cy5; 370,000 tested, 0.64% active; HIV-1 integrase (with human LEDGF/p75); inhibition, % at 3.7 µM;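 active means inhibition above the screen-wide mean plus 3 SD, cut at about 13% in these data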;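 further: signal is the Cy5 over europium emission ratio at 671 and 618 nm; 0% = plate median of compound wells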
# Numbers without * were called inactive.
SMILES,UHRF1 MBD2 ctr,TDP2 absorb,MBD2 inh,DDE Tn7 FP inh,DDE Tn6 FP inh,LEDGF integ inh
COc1ccccc1Cc1c(C(C)(C)C)nc2c(C)cc(Br)cn12,23*,7,2,8,14,0
O=C1NC(Cc2cnc[nH]2)C(=O)N2CCCC12 (centres undefined),-1,9,0,-4,-4,-3
C[C@@H]1CN([C@H](C)CO)C(=O)CCCn2nncc2CO[C@H]1CN(C)S(=O)(=O)c1ccc(Oc2ccccc2)nc1,1,-1,1,-3,8,-1
N/C(=N\OC(=O)/C=C/c1ccccc1)c1ccccn1,24*,-2,3,-5,-2,-3
COc1ccc(CC(=O)Cc2ccc(OC)c(OC)c2)cc1OC,1,-2,3,14*,1,-5
COC(=O)c1cccc(Cn2ccc3ccc(-c4ccc5ccn(C(=O)C6CC6)c5c4)cc32)c1,-4,3,2,-3,-1,1
CC(C)n1nnnc1C1(C)CCSCC(=O)N1Cc1cccc(C(F)(F)F)c1 (centres undefined),-1,9,-3,-2,-5,-1
COC(=O)c1ccc2nc(-c3ccc(C#N)cc3)c(Cc3cccc(Cl)c3)n2c1,21*,5,3,-4,-2,1
N#CCN(C(=O)COC(=O)CCCNC(=O)c1ccc(Cl)cc1)c1ccccc1,50*,7,0,1,-7,1
COc1ccc(Cl)cc1NC(=O)CN(C)C(=O)c1cc(-c2ccncc2)nc2ccccc12,-2,-3,2,-5,-6,16*
CN1C(=O)NC(c2ccc([N+](=O)[O-])cc2)C2=C1CC(C)(C)CC2=O (centres undefined),-2,-1,1,-6,-6,-1
O=C(N[C@H](Cc1ccccc1)C(=O)N1CCN(c2ccc(Cl)cn2)CC1)[C@H]1O[C@@H](n2ccc(=O)[nH]c2=O)[C@H](O)[C@@H]1O,1,5,-2,1,8,0
COC(=O)c1ccc(Cn2ccc3ccc(-c4ccc5ccn(C(=O)c6ccccc6)c5c4)cc32)cc1,-1,-1,-2,8,7,-2
COc1ccc(C2NC(=O)c3ccccc3N2)cc1COc1ccc(NC(C)=O)cc1 (centres undefined),1,11,5,-1,0,-1
O=C(Cn1cc(COc2ccccc2[N+](=O)[O-])nn1)c1ccc(O)cc1,1,3,-3,8,3,-1
CCn1c(=O)cc(SCC(=O)NCCCN2CCN(c3ccc(F)cc3)CC2)c2ccccc21,21*,12,-2,-1,3,-1
CCn1c(NC(=O)C(C)C)c(-c2ccccc2)c(=O)c2ccccc21,47*,9,5,3,6,-6
O=C(Nc1cccc(OCC(=O)N2CCOCC2)c1)c1cccc([N+](=O)[O-])c1,34*,8,-3,-2,-5,1
CCCCCCC12Cc3cc(OC)c(OC)cc3C(O1)c1c(cc(C)oc1=O)O2 (centres undefined),0,4,-3,4,6,3
CN(CCc1ccccc1)C(=O)c1ccc(NC(=O)Cc2ccc(NC(=O)C3CCCN(C(=O)C4CCC4)C3)cc2)cc1 (centres undefined),0,1,2,3,-3,-3
Cc1nn(C)c(C)c1C1C(C#N)=C(N)OC2=C1C(=O)CCC2 (centres undefined),21*,8,9,-8,-3,0
CCCCOc1ccc(Nc2cc(Cl)ccc2C(=O)O)cn1,22*,6,12,6,-1,-3
O=C(C1CC12CCCC2)N1CCC(CO)(Cc2ccccc2Cl)CC1 (centres undefined),45*,-13,4,-1,5,-4
COC/C=C/C1=CC2=CC(=O)C(C)(OC(=O)C3CCCC3)C(=O)C2=CO1 (centres undefined),29*,0,5,-6,2,64*
CCN1CCCCC(NC(=O)Cc2ccccc2)C1=O (centres undefined),1,0,2,8,-4,-5
SMILES,UHRF1 MBD2 ctr,TDP2 absorb,MBD2 inh,DDE Tn7 FP inh,DDE Tn6 FP inh,LEDGF integ inh
CCCCN(CC)CCCNC(=O)c1cc2c(-c3ccc(OC)c(OC)c3)nn(C)c2s1,24*,11,12,-5,-7,-4
CCC1(C)Cc2ccccc2-c2nc(NCCCO)[nH]c(=O)c21 (centres undefined),-1,0,1,0,8,-4
O=C(CCNC(=O)c1ccc(Br)cc1)Nc1cccc(S(=O)(=O)N2CCCCCC2)c1,0,-2,2,4,-4,-1
O=C(NNC(=O)C1CCN(Cc2ccc(F)cc2Cl)CC1)Nc1ccc([N+](=O)[O-])cc1,29*,0,-2,1,-2,6
CSc1ccc(/C=N/NC(=O)c2ccc(-n3cnnn3)cc2)cc1,-4,5,3,8,0,2
Fc1ccc(Nc2nc(-c3ccncc3)cs2)cc1,28*,0,5,2,-7,12
Cc1ccc(/C=C/C(=O)N2CCc3ccccc32)o1,31*,-1,13,2,-4,9
COC(=O)[C@H](C(C)C)N(CCc1cn(CC2CCCCC2)nn1)S(=O)(=O)c1ccc(F)cc1Br,-2,-9,-4,-5,0,3
O=C(NCCc1cccc(F)c1)C1CCN(S(=O)(=O)c2ccc(F)cc2)CC1,2,-6,0,-2,9,4
CCOC(=O)[C@@]12CCCC3=C1N(CCC3)C(=O)[C@H]2CC(=O)NCc1cccc(C(F)(F)F)c1,-2,5,-6,3,-3,0
COC(=O)[C@]12C[C@H](CC(=O)NCCCN3CCCC3=O)C(=O)N(Cc3ccccc3)C1=C[C@H](C(C)C)O[C@@H]2C1CC1,-1,2,3,1,-4,-1
CCc1ccc(NC(=O)C(C)OC(=O)c2cc(=O)[nH]c3ccc(S(=O)(=O)Nc4ccc(F)cc4)cc23)cc1 (centres undefined),-2,9,2,8,-1,2
CC(=O)N1CCN(c2ccc(NC(=O)c3ccco3)cc2)CC1,5,-8,3,4,0,-1
Cc1ccc(CNC(=O)C2CC(=O)N(C3CCCCCC3)C2)cc1 (centres undefined),37*,1,2,-2,-4,-1
